Laboratory results published in ChEMBL document CHEMBL4765357, “Development of small-molecule inhibitors of fatty acyl-AMP and fatty acyl-CoA ligases in Mycobacterium tuberculosis” (Eur J Med Chem, 2020).
Converted amounts (≈) assume the structure as drawn.

How the values were obtained:
[1] = tested on: Mycobacterium tuberculosis; assay: Antimycobacterial activity against isoniazid/rifampicin/ethambutol/kanamycin/ofloxacin multidrug-resistant Mycobacterium tuberculosis assessed as inhibition of bacterial growth under GAST medium condition after 7 to 14 days by broth microdilution method; assay type: functional; settings: time 7-14 day
In short: (§1)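 Clinical MDR/XDR Mtb strains tested by broth microdilution in GAST or 7H9 with tyloxapol (0.05%), BSA fraction V (5 g/L) and NaCl (0.8 g/L) plus a carbon source. Compounds were dosed from DMSO stocks against DMSO vehicle controls. Inoculum was 10⁴-10⁵ cells per assay, with growth monitored at days 7 and 14. MIC is the concentration causing >99% inhibition.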

[2] = tested on: Mycobacterium tuberculosis; assay: (§2) Antimycobacterial activity against isoniazid/rifampicin/ethambutol/pyrazinamide/streptomycin/kanamycin/para-aminosalicylic acid/prothionamide multidrug-resistant Mycobacterium tuberculosis assessed as inhibition of bacterial growth under GAST medium condition after 7 to 14 days by broth microdilution method; assay type: functional; settings: time 7-14 day; in short: as §1
[3] = tested on: Mycobacterium tuberculosis; assay: as §2, with “7H9” for “GAST”, “days in presence of tylo-xapol” for “days”; assay type: functional; settings: time 7-14 day; in short: as §1
[4] = tested on: Mycobacterium tuberculosis; assay: Antimycobacterial activity against isoniazid/rifampicin/ethambutol/para-aminosalicylic acid extensively drug-resistant Mycobacterium tuberculosis assessed as inhibition of bacterial growth under GAST medium condition after 7 to 14 days by broth microdilution method; assay type: functional; settings: time 7-14 day; in short: as §1
[5] = tested on: Mycobacterium tuberculosis; assay: Antimycobacterial activity against isoniazid/rifampicin/ethambutol/streptomycin/ofloxacin/para-aminosalicylic acid/prothionamide multidrug-resistant Mycobacterium tuberculosis assessed as inhibition of bacterial growth under 7H9 medium condition after 7 to 14 days by broth microdilution method; assay type: functional; settings: time 7-14 day; in short: as §1
[6] = tested on: Mycobacterium tuberculosis; assay: Antimycobacterial activity against isoniazid/rifampicin/ethambutol/kanamycin/ofloxacin multidrug-resistant Mycobacterium tuberculosis assessed as inhibition of bacterial growth under 7H9 medium condition after 7 to 14 days by broth microdilution method; assay type: functional; settings: time 7-14 day; in short: as §1
[7] = tested on: Mycobacterium tuberculosis; assay: Antimycobacterial activity against isoniazid/rifampicin/ethambutol/para-aminosalicylic acid extensively drug-resistant Mycobacterium tuberculosis assessed as inhibition of bacterial growth under 7H9 medium condition after 7 to 14 days by broth microdilution method; assay type: functional; settings: time 7-14 day; in short: as §1
[8] = tested on: Mycobacterium tuberculosis; assay: Antimycobacterial activity against isoniazid/rifampicin/ethambutol/streptomycin/ofloxacin/para-aminosalicylic acid/prothionamide multidrug-resistant Mycobacterium tuberculosis assessed as inhibition of bacterial growth under GAST medium condition after 7 to 14 days by broth microdilution method; assay type: functional; settings: time 7-14 day; in short: as §1
[9] = tested on: Mycobacterium tuberculosis; assay: as §2, with “7H9” for “GAST”; assay type: functional; settings: time 7-14 day; in short: as §1
[10] = biological target: T1, Long-chain-fatty-acid--AMP ligase FadD32 (Mycobacterium tuberculosis (strain ATCC 25618 / H37Rv), UniProt O53580); assay: Inhibition of Mycobacterium tuberculosis H37Rv FAAL32 expressed in Escherichia coli BL21(DE3) cells incubated for 2 hrs in presence of [C14] fatty acid by SDS-PAGE analysis; settings: read-out: Ki(app)
T1 sequence (O53580 whole entry): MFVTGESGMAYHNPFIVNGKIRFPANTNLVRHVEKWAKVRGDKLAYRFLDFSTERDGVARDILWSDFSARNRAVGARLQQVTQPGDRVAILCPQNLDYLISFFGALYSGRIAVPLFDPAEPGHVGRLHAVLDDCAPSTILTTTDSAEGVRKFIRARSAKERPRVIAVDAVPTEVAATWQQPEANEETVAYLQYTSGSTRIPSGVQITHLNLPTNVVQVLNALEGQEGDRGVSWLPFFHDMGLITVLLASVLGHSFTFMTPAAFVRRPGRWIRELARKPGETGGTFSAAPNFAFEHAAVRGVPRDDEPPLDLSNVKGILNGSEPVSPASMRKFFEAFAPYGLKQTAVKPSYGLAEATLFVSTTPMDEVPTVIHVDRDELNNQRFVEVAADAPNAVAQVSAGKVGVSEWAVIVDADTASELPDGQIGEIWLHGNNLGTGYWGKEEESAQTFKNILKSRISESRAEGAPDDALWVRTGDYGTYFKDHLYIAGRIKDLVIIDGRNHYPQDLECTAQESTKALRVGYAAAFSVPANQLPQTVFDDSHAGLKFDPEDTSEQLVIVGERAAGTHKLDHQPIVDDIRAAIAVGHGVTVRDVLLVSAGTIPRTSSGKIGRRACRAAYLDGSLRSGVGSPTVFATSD

SMILES | MIC [1] | MIC [2] | MIC [3] | MIC [4] | MIC [5] | MIC [6] | MIC [7] | MIC [8] | MIC [9] | Ki [10]
CCCCCCCCCCCC(=O)NS(=O)(=O)OC[C@H]1O[C@@H](n2cnc3c(N)ncnc32)[C@H](O)[C@@H]1O | 3.13 µM (≈ 1.65 µg/mL) | 25 µM (≈ 13.2 µg/mL) | 12.5 µM | 6.25 µM (≈ 3.3 µg/mL) | 12.5 µM (≈ 6.61 µg/mL) | 6.25 µM (≈ 3.3 µg/mL) | 6.25 µM (≈ 3.3 µg/mL) | 12.5 µM (≈ 6.61 µg/mL) | 12.5 µM (≈ 6.61 µg/mL) | –
CCCCCCCCCCCCOP(=O)(O)OC[C@H]1O[C@@H](n2cnc3c(N)ncnc32)[C@H](O)[C@@H]1O | – | – | – | – | – | – | – | – | – | 110 nM
C=CCCCCCCCCC(=O)NS(=O)(=O)OC[C@H]1O[C@@H](n2cnc3c(N)ncnc32)[C@H](O)[C@@H]1O | 3.13 µM (≈ 1.6 µg/mL) | 3.13 µM (≈ 1.6 µg/mL) | 6.25 µM | 3.13 µM (≈ 1.6 µg/mL) | 25 µM (≈ 12.8 µg/mL) | 625 µM (≈ 320 µg/mL) | 12.5 µM (≈ 6.41 µg/mL) | 3.13 µM (≈ 1.6 µg/mL) | 50 µM (≈ 25.6 µg/mL) | –
Nc1ncnc2c1ncn2[C@@H]1O[C@H](COS(=O)(=O)NC(=O)CCCCCCCCCCOc2ccccc2)[C@@H](O)[C@H]1O | – | 6.25 µM (≈ 3.79 µg/mL) | 12.5 µM | – | 50 µM (≈ 30.3 µg/mL) | 12.5 µM (≈ 7.58 µg/mL) | 12.5 µM (≈ 7.58 µg/mL) | 625 µM (≈ 379 µg/mL) | 12.5 µM (≈ 7.58 µg/mL) | –
CCCCCCCCCCCCCC(=O)NS(=O)(=O)OC[C@H]1O[C@@H](n2cnc3c(N)ncnc32)[C@H](O)[C@@H]1O | 6.25 µM (≈ 3.48 µg/mL) | 12.5 µM (≈ 6.96 µg/mL) | 12.5 µM | 6.25 µM (≈ 3.48 µg/mL) | 12.5 µM (≈ 6.96 µg/mL) | 3.13 µM (≈ 1.74 µg/mL) | 6.25 µM (≈ 3.48 µg/mL) | 12.5 µM (≈ 6.96 µg/mL) | 25 µM (≈ 13.9 µg/mL) | –
CCCCCCCCCOCC(=O)NS(=O)(=O)OC[C@H]1O[C@@H](n2cnc3c(N)ncnc32)[C@H](O)[C@@H]1O | 0.39 µM (≈ 0.207 µg/mL) | 1.56 µM (≈ 0.828 µg/mL) | 12.5 µM | 0.78 µM (≈ 0.414 µg/mL) | 50 µM (≈ 26.5 µg/mL) | 6.25 µM (≈ 3.32 µg/mL) | 6.25 µM (≈ 3.32 µg/mL) | 6.25 µM (≈ 3.32 µg/mL) | 12.5 µM (≈ 6.63 µg/mL) | –
[N-]=[N+]=NCCCCCCCCCCCC(=O)NS(=O)(=O)OC[C@H]1O[C@@H](n2cnc3c(N)ncnc32)[C@H](O)[C@@H]1O | 3.13 µM (≈ 1.78 µg/mL) | 3.13 µM (≈ 1.78 µg/mL) | 6.25 µM | 3.13 µM (≈ 1.78 µg/mL) | 25 µM (≈ 14.2 µg/mL) | 625 µM (≈ 356 µg/mL) | 12.5 µM (≈ 7.12 µg/mL) | 625 µM (≈ 356 µg/mL) | 50 µM (≈ 28.5 µg/mL) | –
NNC(=O)c1ccncc1 [ISONIAZID] | 4 µM (≈ 0.549 µg/mL) | > 8 µM | 2 µM | 4 µM (≈ 0.549 µg/mL) | 8 µM (≈ 1.1 µg/mL) | 2 µM (≈ 0.274 µg/mL) | 2 µM (≈ 0.274 µg/mL) | 8 µM (≈ 1.1 µg/mL) | 2 µM (≈ 0.274 µg/mL) | –
